Bioassay records as filed in PubChem.
Rows were chosen to be rich in hits. Some 5.8% of all compounds tested hit in one or more screens of this group.
T cruzi growth-1: inhibitors of T. cruzi proliferation. T. cruzi beta-gal in NIH3T3, GalScreen luminescence, 90 h. inhibition, % at 8.34 µM. 77,000 tested, 5.9% active;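 active = mean inhibition above about 93%, with at least 55% of replicates each passing it, limit read from the data, passing the limit was not always enough; inconclusive = only one of those two conditions holds; inactive = neither condition holds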
GASC1 inh: blocks human GASC-1 (KDM4C) demethylase activity; Q9H3R0; GST-KDM4C 2-372, H3K9me3 peptide, LANCE TR-FRET; inhibition, % at 12.5 µM; AID 720574; 96,000 tested, 0.15% active;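 active = mean replicate inhibition above about 25%, with at least 55% of replicates also reaching it, limit read from the data, passing the limit was not always enough; inconclusive = only one of those two conditions met; inactive = neither condition met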
Target sequence (Q9H3R0 2-372 limits assumed): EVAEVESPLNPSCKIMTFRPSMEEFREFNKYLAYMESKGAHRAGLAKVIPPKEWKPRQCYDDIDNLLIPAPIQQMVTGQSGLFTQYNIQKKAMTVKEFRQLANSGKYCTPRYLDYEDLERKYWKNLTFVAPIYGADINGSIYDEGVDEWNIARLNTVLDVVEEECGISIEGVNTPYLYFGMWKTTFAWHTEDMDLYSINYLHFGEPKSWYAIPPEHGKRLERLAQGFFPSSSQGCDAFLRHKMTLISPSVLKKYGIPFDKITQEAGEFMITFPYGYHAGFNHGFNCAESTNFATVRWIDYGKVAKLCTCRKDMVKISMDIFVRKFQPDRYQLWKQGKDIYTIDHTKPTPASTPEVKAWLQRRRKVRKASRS
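material = GST-tagged GASC-1 (JMJD2C) catalytic fragment, aa 2-372 | amount = enzyme final amount 10 nM | medium = HEPES buffer, pH 7.5, plus ascorbate | also added = H3K9me3 peptide substrate, Fe(II), 2-oxoglutarate | dosing = single dose | times = 30 min demethylation and 1 h detection at room temperature | detection = LANCE TR-FRET | read-out basis = Fall in 671/618 emission ratio as inhibition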
IDH1 R132H inh: IDH1 R132H (human) inhibition. IDH1 R132H reductase, diaphorase/resazurin fluorescence, 60 min. inhibition, % at 10 µM. O75874. 70,000 tested, 0.18% active; in the data active = inhibition above about 34%; inconclusive = no clear call, values can overlap the other calls; inactive = below about 11%;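 also: 0% = DMSO and 100% = no enzyme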
Target sequence (O75874 whole entry R132H): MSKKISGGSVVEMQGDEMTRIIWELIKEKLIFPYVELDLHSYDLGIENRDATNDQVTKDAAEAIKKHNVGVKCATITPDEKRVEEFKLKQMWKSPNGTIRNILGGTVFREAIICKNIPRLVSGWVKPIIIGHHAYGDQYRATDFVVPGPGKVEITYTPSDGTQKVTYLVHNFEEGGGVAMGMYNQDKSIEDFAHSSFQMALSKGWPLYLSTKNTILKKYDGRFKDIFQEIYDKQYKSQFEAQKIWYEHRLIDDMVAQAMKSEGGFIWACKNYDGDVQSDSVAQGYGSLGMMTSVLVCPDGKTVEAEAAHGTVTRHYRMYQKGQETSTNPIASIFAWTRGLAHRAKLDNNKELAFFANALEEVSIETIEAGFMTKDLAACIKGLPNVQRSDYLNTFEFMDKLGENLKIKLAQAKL
Pf Dd2 growth: inhibitors of Plasmodium falciparum Dd2 growth. P. falciparum Dd2 growth, SYBR Green, 72 h; active compounds read low. activity change, % at 10 µM. 94,000 tested, 2.3% active. AID 1159554; in the data active = activity change below about -80%; inconclusive = no clear call, values can overlap the other calls
T cruzi growth-2: blocks T. cruzi growth in NIH3T3 host cells; T. cruzi beta-gal in NIH3T3, GalScreen luminescence, 90 h; inhibition, % at 8.35 µM; AID 651739; 5,600 tested, 72% active; shares compounds with T cruzi growth-1;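 active = mean replicate inhibition above about 95% and at least 55% of replicates individually reaching it, limit read from the data; inconclusive = only one of the two criteria is met; inactive = neither criterion is met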
T cruzi growth-3: Trypanosoma cruzi proliferation inhibition | shares compounds with T cruzi growth-1 | AID 651740 | T. cruzi beta-gal in NIH3T3, GalScreen luminescence, 90 h | inhibition, % at 2.09 µM | 5,600 tested, 21% active;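 active = mean inhibition above about 95%, with at least 55% of replicates also reaching it, limit read from the data; inconclusive = meets just one of the two conditions; inactive = meets neither condition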;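 also: plate controls were neutral control median for no effect and positive control median for full effect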
NIH3T3 tox: cytotoxicity in mouse NIH/3T3 fibroblasts. cytotoxicity (signal decrease), % at 8.35 µM. NIH/3T3 viability, CellTiter-Glo ATP luminescence, 90 h. 5,600 tested, 14% active. shares compounds with T cruzi growth-1;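 active = mean signal decrease across replicates above about 35% based on untreated-well scatter, with enough replicates individually passing, limit read from the data; inconclusive = no rule stated though some were filed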;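 also: 0% = median of neutral control wells and 100% = median of positive control wells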
NIH3T3 tox 2: NIH/3T3 (mouse) viability loss. NIH/3T3 viability, CellTiter-Glo ATP luminescence, 90 h. inhibition, % at 24.9 µM. AID 651744. shares compounds with T cruzi growth-1. 5,600 tested, 56% active;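 active = mean loss of cell viability signal at or above a set limit, and enough replicates individually reaching it; inconclusive = meets only the mean limit or only the replicate share; inactive = meets neither condition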;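 also: 0% = median of neutral control wells and 100% = median of positive control wells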
The depositor's hits bear a star; ? = inconclusive; / = no result shown.

SMILES	T cruzi growth-1	GASC1 inh	IDH1 R132H inh	Pf Dd2 growth	T cruzi growth-2	T cruzi growth-3	NIH3T3 tox	NIH3T3 tox 2
C[C@H]1CN([C@@H](C)CO)C(=O)c2c(c3ccccc3n2C)-c2ccccc2CO[C@H]1CN(C)S(=O)(=O)c1cn(C)cn1	101.4*	-0.2	-2.3	-22.6	16.4	7.2	2.0	22.3
O=C(CCn1cnc2ccccc2c1=O)Nc1ccccc1Br	/	/	0.7	/	/	/	/	/
Cc1ccc(-c2noc(CN(C(=O)c3ccccc3-c3ccccc3)C(C)C)n2)cc1	/	/	-0.1	/	/	/	/	/
COc1ccccc1CNC(=O)C[C@H]1CC[C@H](NC(C)=O)[C@H](CO)O1	-57.3	-1.5	-0.1	1.8	/	/	/	/
CO[C@H](CN(C)S(=O)(=O)c1cccc(Cl)c1)[C@H](C)CN([C@@H](C)CO)S(=O)(=O)c1cccc(Cl)c1	99.3*	-1.1	-0.6	-52.4	109.7*	24.3	49.3*	57.7*
CCOc1ccc(NC(=O)CSc2nnc(-c3ccc(Cl)c(Cl)c3)n2C)cc1	/	/	-0.2	/	/	/	/	/
CC(=O)N(C)C[C@@H]1[C@@H](c2ccc(-c3ccccc3)cc2)[C@H](CO)N1C(=O)C1CC1	-23.8	0.7	/	11.6	/	/	/	/
CCc1cc(C(=O)OC)c(NC(=S)Nc2cn(CC)nc2C(N)=O)s1	/	/	-0.3	/	/	/	/	/
CCS(=O)(=O)N1CC2(C1)CN(S(=O)(=O)c1ccc(C)cc1)[C@@H](CO)c1[nH]c3cc(OC)ccc3c12	/	0.3	/	-77.0	/	/	/	/
O=C(COc1cccc(NC(=O)c2ccc([N+](=O)[O-])cc2)c1)c1ccc(F)cc1	/	/	0.1	/	/	/	/	/
C[C@@H]1CN([C@@H](C)CO)C(=O)c2cc(NS(=O)(=O)c3ccc(Cl)cc3)ccc2O[C@@H]1CN(C)Cc1ccc(C(F)(F)F)cc1	125.6*	-4.0	1.1	8.4	95.6*	45.5	67.7*	104.1*
C[C@H]1CN([C@@H](C)CO)C(=O)c2cc(NC(=O)Nc3ccc(F)cc3)ccc2O[C@H]1CN(C)Cc1ccc(-c2ccccc2)cc1	98.4*	-1.7	-0.3	-4.8	102.1*	103.4*	32.3	102.9*
COc1cccc(-c2ccc3c(c2)[C@@H]2[C@@H](CCN2C(=O)C2CCOCC2)[C@H](CO)N3)c1	110.5*	-0.3	/	-46.0	90.3	52.0	-14.9	-5.8
C[C@@H]1CCCCO[C@@H](CN(C)Cc2ccc(C(=O)Nc3ccccc3N)cc2)[C@@H](C)CN([C@H](C)CO)C(=O)c2cc(NS(=O)(=O)c3cccs3)ccc2O1	/	0.2	/	?	/	/	/	/
COc1ccc(NC(=O)N2CC3(C2)CN(C(=O)C2CCC2)[C@@H](CO)c2c3c3ccc(OC)cc3n2C)cc1	/	0.7	/	-29.2	/	/	/	/
COc1ccc(C#Cc2ccc([C@H]3[C@@H](CO)N4CCCCN(S(=O)(=O)c5ccccc5)C[C@H]34)cc2)cc1	101.4*	-1.3	/	-72.7	97.9*	76.4	25.1	104.5*
COc1ccc(S(=O)(=O)N(C)C[C@H]2OCCCC[C@H](C)Oc3ccc(N(C)C)cc3C(=O)N([C@H](C)CO)C[C@H]2C)cc1	12.4	-0.5	/	9.5	/	/	/	/
CSc1ccccc1NC(=O)Cn1ccc([N+](=O)[O-])n1	/	/	0.0	/	/	/	/	/
CC(C)NC(=O)Nc1ccc2c(c1)CC(=O)N([C@H](C)CO)C[C@H](C)[C@H](CN(C)Cc1ccc(Oc3ccccc3)cc1)O2	71.2	-0.1	1.1	-42.0	/	/	/	/
COc1ccc(S(=O)(=O)N(C)C[C@H]2OCCCC[C@@H](C)Oc3ccc(N(C)C)cc3C(=O)N([C@H](C)CO)C[C@H]2C)cc1	116.7*	-2.0	0.4	-11.9	57.0	-10.0	25.3	21.5
Cn1c(SCC(=O)Nc2cc(Cl)cc(Cl)c2)nnc1-c1ccc(Cl)cc1	/	/	-0.1	/	/	/	/	/
Cn1cnc(S(=O)(=O)N2CCCCN3[C@H](C2)[C@@H](c2ccc(-c4ccccc4)cc2)[C@@H]3CO)c1	106.4*	0.2	/	19.9	99.5*	-13.1	2.4	11.2
C[C@@H]1CCCCO[C@H](CN(C)S(=O)(=O)c2cccs2)[C@@H](C)CN([C@@H](C)CO)C(=O)c2cc(NC(=O)Nc3ccccc3)ccc2O1	?	-0.2	0.9	/	106.7*	41.7	8.2	25.2
CC(=O)N1CCCCN2[C@@H](CO)[C@@H](c3ccc(C#Cc4ccccc4F)cc3)[C@@H]2C1	60.2	-0.9	/	18.7	/	/	/	/
CC1=CC=C(C=O)C(C)(C)C1OC(=O)/C=C(\C)CO (configuration not stated)	/	/	-0.4	/	/	/	/	/
SMILES	T cruzi growth-1	GASC1 inh	IDH1 R132H inh	Pf Dd2 growth	T cruzi growth-2	T cruzi growth-3	NIH3T3 tox	NIH3T3 tox 2
CC(=O)N1CCCCN2[C@H](CO)[C@@H](c3ccc(C#Cc4ccccc4F)cc3)[C@@H]2C1	113.3*	-0.2	/	-24.0	108.2*	39.9	36.3*	101.1*
CCC(=O)N1CCCCN2[C@@H](CO)[C@@H](c3ccc(-c4cccc(C#N)c4)cc3)[C@@H]2C1	112.1*	0.9	/	-53.7	90.5	91.7	6.9	12.7
C[C@@H]1CN([C@@H](C)CO)C(=O)c2c(c3ccccc3n2C)-c2ccccc2CO[C@@H]1CN(C)S(=O)(=O)c1cn(C)cn1	?	-0.6	-2.9	0.9	7.5	-50.4	1.0	31.0*
CC(C)(O)CCC(=O)C(C)(O)C1C(O)CC2(C)C3CC=C4C(CC(OC5OC(CO)C(O)C(O)C5O)C(O)C4(C)C)C3(C)CCC12C (configuration not stated)	/	/	-0.1	/	/	/	/	/
C[C@H](CO)N1C[C@H](C)[C@H](CN(C)C(=O)Nc2ccc(C(F)(F)F)cc2)OCCCC[C@H](C)Oc2ccc(NC(=O)Cc3ccccc3)cc2C1=O	?	-0.8	/	-42.9	103.3*	102.0*	17.7	33.2*
COc1ccc(NC(=O)NCc2ccc(C(=O)O)cc2)c(OC)c1	/	/	0.2	/	/	/	/	/
COCC#Cc1ccc2c(c1)O[C@@H](CN(C)Cc1cncnc1)[C@H](C)CN([C@@H](C)CO)S2(=O)=O	106.3*	-0.1	-0.3	8.3	106.4*	89.2	10.0	36.1*
C[C@@H]1CCCCO[C@@H](CN(C)C(=O)Nc2ccc3c(c2)OCO3)[C@H](C)CN([C@H](C)CO)C(=O)c2cc(NS(=O)(=O)c3ccc(Cl)cc3)ccc2O1	?	-0.5	/	-28.8	101.4*	62.3	-17.9	6.0
C[C@@H]1CCCCO[C@H](CN(C)S(=O)(=O)c2ccc(Cl)cc2)[C@H](C)CN([C@@H](C)CO)C(=O)c2cc(N(C)C)ccc2O1	86.3	-0.9	1.7	-23.0	/	/	/	/
